An excerpt weighted towards active compounds, which were near 11% of everything screened.
D1 allo mod: D1 dopamine receptor (human) allosteric modulation. P21728. HEK293 D1, CRE-luciferase, dopamine EC30 potentiation; actives deviate in either direction. B-score at 10 µM. 5.9% of 58,000 active. AID 641;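 active = luminescence count or its row- and column-corrected plate score outside the 99.7% band of the plate's sample wells, on either side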
M1 antagonist: antagonists of rat M1 muscarinic receptor; B-score at 10 µM; CHO-M1 cells, Fluo-4 calcium, ACh EC80 antagonist mode; active compounds read low; 3.4% of 64,000 active; P08482;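 active = calcium fluorescence response, raw or row-and-column corrected B-score, differing from the plate sample mean either way at a set confidence level, mostly lower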
S1P3 agonist: agonists of human S1P3 receptor; Q99500; AID 373; activation, % at 4.5 µM; S1P3 NFAT-BLA reporter cells, agonism, FRET ratio; relative to 1 µM S1P, basal subtracted; 0.1% of 60,000 active;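 active = activation above the screen-wide mean plus 3 SD, cut at about 4.5% in these data, passing the limit was not always enough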
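Benchmarks: high control 1 µM S1P / System: stable CHO line with human S1P3, Gα16, NFAT-BLA reporter / Dosing: single compound concentration, 4.5 µM final / Timing: 4 h compound at 37 °C, 2 h substrate at RT / Measured by: FRET β-lactamase substrate fluorescence, excitation 405 nm, 460/535 nm emission ratio, background-subtracted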
M1 agonist: agonists of M1 muscarinic receptor; CHO-M1 cells, Fluo-4 calcium fluorescence, agonist mode; active compounds read high; B-score at 10 µM; 3% of 64,000 active; AID 626;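 active = fluorescence rise, raw or as B-score row- and column-corrected plate score, outside the 99.7% band of its plate's samples, either direction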
S1P1 ag-PAM: agonists and agonism potentiators of human S1P1 receptor. activation, % at 9.5 µM. 0.57% of 56,000 active. S1P1 CRE-bla cells, forskolin, beta-lactamase FRET, potentiator mode; S1P1 agonist co-added at EC20, 2 nM; 100% = saturating reference agonist, 0% = basal. P21453;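 active = activation above a cutoff set at the mean activation of all tested compounds plus 3 SD, cut at about 54% in these data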;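 note: forskolin at 4 µM as EC80 and the EC20 agonist is SEW2871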
Target sequence (P21453 whole entry, looked up): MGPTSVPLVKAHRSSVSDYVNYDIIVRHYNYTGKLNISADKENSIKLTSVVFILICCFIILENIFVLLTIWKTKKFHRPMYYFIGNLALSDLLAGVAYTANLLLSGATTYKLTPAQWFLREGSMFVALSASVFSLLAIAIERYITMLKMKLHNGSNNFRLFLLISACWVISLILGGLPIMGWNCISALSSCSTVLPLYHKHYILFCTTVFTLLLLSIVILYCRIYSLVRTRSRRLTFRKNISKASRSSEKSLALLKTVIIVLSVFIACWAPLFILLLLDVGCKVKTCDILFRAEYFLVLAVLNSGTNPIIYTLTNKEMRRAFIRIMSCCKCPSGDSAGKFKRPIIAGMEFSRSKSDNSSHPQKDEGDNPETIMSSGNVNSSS
TNAP act DEA: human TNAP activation, intermediate phosphate acceptor; P05186; purified TNAP, CDP-star luminescence, 100 mM DEA, 30 min; active compounds read high; scale: 0 levamisole-inhibited, 1 vehicle-only enzyme; activation factor at 20 µM; 64,000 tested, under 10 active; AID 813;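 active = activation factor of at least 2 at 20 µM, relative to controls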
M1 agonist conf: confirmation of rat M1 muscarinic receptor agonists | CHO-M1 cells, Fluo-4 calcium fluorescence, agonist mode; actives lie on both sides | AID 1488 | fluorescence change (max-min) at 10 µM | 19% of 1,700 active | shares compounds with M1 agonist;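 active = fluorescence change differs from the solvent-only DMSO control mean at a set confidence level in both duplicate runs; inconclusive = differs from solvent-only control mean in just one of two runs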;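 note: an EC20 dose of acetylcholine follows compound addition during the same imaging run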
M4 ag counter: counter-screen for M1 agonists: activity at rat M4 receptor; shares compounds with M1 agonist; CHO M4/Gqi5 cells, Fluo-4 calcium fluorescence, agonist mode; actives lie on both sides; fluorescence change (max-min) at 10 µM; 9% of 1,700 active;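 active = fluorescence change differing from the plate's solvent-only control wells at 99.7% confidence in both duplicates, whether higher or lower; inconclusive = differs from solvent controls in only one of two duplicates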
M1 antag conf: confirmation of rat M1 muscarinic receptor antagonists; shares compounds with M1 antagonist; calcium response (max-min fluorescence) at 10 µM; 43% of 1,700 active; CHO-M1 cells, Fluo-4 calcium, ACh EC80 antagonism; active compounds read low; AID 677;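 active = calcium response below the same-plate mean of wells given acetylcholine alone at its 80%-effect dose, minus 3 SD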
mGluR4 antag: selectivity test for M1 antagonists: human mGluR4 receptor; 0.9% of 1,700 active; shares compounds with M1 antagonist; fluorescence response (max-min) at 10 µM; CHO-mGluR4 calcium flux, Fluo-4 fluorescence, glutamate EC80; active compounds read low; AID 678;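 active = fluorescence response below the plate's average for near-maximal glutamate wells, less 3 SD of those wells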;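 note: raw unnormalized fluorescence span taken in the window right after glutamate addition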
Each line names hits and unclear results; the compound was inactive in the other large screens (follow-up assays come after a bar, where shown).

Cc1ccc2[nH]c(=O)c(-c3nc4cc(C)ccn4c3NCc3ccco3)cc2c1	M1 antagonist -3.3 | M1 antag conf inactive | mGluR4 antag inactive
CCOC(=O)C1CCCN(C2CC(=O)N(c3cccc(C(F)(F)F)c3)C2=O)C1 (stereo not given)	M1 antagonist -3.3, M1 agonist 9 (no result: D1 allo mod) | M1 agonist conf 67 | M4 ag counter inactive | M1 antag conf inactive | mGluR4 antag inactive
COc1cc(OC)c(-c2nnc(-c3ccc(OC)c(OC)c3OC)o2)cc1OC	M1 agonist 4.5 (no result: S1P1 ag-PAM) | M1 agonist conf -30 | M4 ag counter inactive
O=C(NCc1ccco1)c1cnn2c(C(F)(F)F)cc(-c3cccs3)nc12	none
COc1ccc(Cn2c(=O)oc3ccc(C)cc32)cc1OC	M1 agonist 13 | M1 agonist conf inactive | M4 ag counter inactive
Cc1[nH]c2ccccc2c1C(O)CN1CCN(c2cccc(C(F)(F)F)c2)CC1 (stereo not given)	none
COC(=O)c1cccc(COC(=O)c2ccccc2NC(=O)c2ccco2)c1	none
Cc1sc2ncnc(OCC(=O)c3ccc(S(=O)(=O)N4CCCC4)cc3)c2c1C	M1 antagonist -3.1 | M1 antag conf inactive | mGluR4 antag inactive
Cn1c(=O)c2c(nc(NCc3ccccc3)n2CCCc2ccccc2)n(C)c1=O	D1 allo mod -3.06, M1 antagonist 2.48, M1 agonist 14.5 | M1 agonist conf inconclusive | M4 ag counter inactive
Cc1noc(/C=C/N(C)C)c1S(=O)(=O)N1CCCC(C(=O)NC2CCCCC2)C1 (stereo not given)	M1 antagonist -2.3 | M1 antag conf inactive | mGluR4 antag inactive
Cc1nn(-c2ccccc2)c2sc(C(=O)OC3CCOC3=O)cc12 (stereo not given)	none
COc1ccc(NC2=NC3(CCCCC3)N=C(N)N2)cc1	none
CCOC(=O)C1CCN(C(=O)CN(c2ccc3c(c2)OCO3)S(C)(=O)=O)CC1	none
CCN(CC)CCCN1C(=O)c2oc3ccccc3c(=O)c2C1c1cccnc1 (stereo not given)	none
CC(C)NC(=O)c1cc(-c2ccco2)on1	none
N=c1c(C(=O)NCc2ccccc2)cc2c(=O)n3ccccc3nc2n1CCCN1CCOCC1	none
COc1ccccc1Nc1nc(N)nc(CSc2ncccn2)n1	none
CCCOc1ccc(N2C(=O)CC(NCc3ccncc3)C2=O)cc1 (stereo not given)	none (no result: S1P1 ag-PAM)
COc1cccc(C(=O)Nc2cc(=O)n(C)c(=O)n2C)c1OC	M1 antagonist -3.8 | M1 antag conf inactive | mGluR4 antag inactive
Cc1nnc(SCC(=O)Nc2nccs2)[nH]c1=O	M1 antagonist -14 | M1 antag conf inactive | mGluR4 antag inactive
CC1CCCC(C)N1CC(O)COc1ccc(Cl)cc1 (stereo not given)	M1 antagonist -3.2 | M1 antag conf 501 | mGluR4 antag inactive
O=C(NC1CCCC1)c1ccc2nc[nH]c2c1	none

Source: PubChem
